Seven compounds from ChEMBL document CHEMBL4725389, “Novel Blocker of Onco SK3 Channels Derived from Scorpion Toxin Tamapin and Active against Migration of Cancer Cells” (ACS Med Chem Lett, 2020) can be followed below.

Active and inactive are the calls of the source. No cut-off for these calls is given here. Positions of bridges follow the written chain, without caps; N, C: chain ends. Residues, ends and D or L forms follow the SMILES beside them.

The target in test [1] is Small conductance calcium-activated potassium channel protein 2 (Rattus norvegicus) (UniProt P70604). The test is described as follows: Inhibition of recombinant rat SK2 expressed in HEK293 cells at 10 nM and holding potential at 0 mV and ramp voltage from -100 to 100 mV by whole cell patch clamp method relative to control. Type of test: cell-based.
In test [2] the target is T1, Small conductance calcium-activated potassium channel protein 3 (Homo sapiens, UniProt Q9UGI6). The experiment in a line: Inhibition of recombinant human SK3 expressed in HEK293T cells assessed as ratio of amplitude of outward current blocked in presence and absence of compound at 1 nM and holding potential at 0 mV and ramp voltage from -100 to 100 mV by whole cell patch clamp method relative to control. Type of test: cell-based. A digest of the protocol: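 Whole-cell patch clamp on HEK293T cells expressing recombinant human SK3, pCa 6. Ramp from −100 to 100 mV over 500 ms, holding at 0 mV; currents analysed at 0 mV. Peptide at 1 nM, then 100 nM apamin to block residual SKCa current. Inhibition = ratio of outward current amplitude blocked at 1 nM to amplitude without compound.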
In general terms: Patch clamp records ionic current or voltage across a cell membrane.

Test [3] deals with MDA-MB-435. The experiment in a line: Inhibition of cell migration in human MDA-MB-435 cells transfected with lentivrus-encoding shRNA against SK3 by matrigel invasion method relative to control. Type of test: functional. In a few lines:
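MDA-MB-435s cells lacking SK3 expression were exposed to peptides at 100 nM. Migration is given as migrating cells with peptide divided by migrating cells under control conditions (means ± SEM, N = 4, n = 12). Groups were compared by Kruskal–Wallis with post hoc tests.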

Test [4] addresses T1, Small conductance calcium-activated potassium channel protein 3. The test is described as follows: Inhibition of recombinant human SK3 expressed in HEK293T cells assessed as reduction in channel current with holding potential 0 mV and ramp voltage from -100 to 100 mV by whole cell patch clamp method. Type of test: cell-based, HEK-293T. A digest of the protocol:
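HEK293T stably expressing recombinant human SK3, whole-cell recording at pCa 6. Ramp −100 to 100 mV, 500 ms, from 0 mV holding; current at 0 mV taken as SKCa-only. Concentration–response curves fitted for EC50 (means ± SEM, n = 3–8).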

Test [5] shares this target. The experiment in a line: Inhibition of recombinant human SK3 expressed in HEK293T cells at 10 nM and holding potential at 0 mV and ramp voltage from -100 to 100 mV by whole cell patch clamp method relative to control. Type of test: cell-based. Conditions: HEK-293T.
Test [6] has the same target. The test is described as follows: Inhibition of SK3-dependent cell migration in human MDA-MB-435 cells assessed as ratio of total cells migrating by matrigel invasion method relative to control. In kind it is cell-based.
Test [7] shares this target. The test is described as follows: Inhibition of recombinant human SK3 expressed in HEK293T cells assessed as […] at membrane potential -120 mV for 50 ms followed by 400 ms voltage ramp to 60 mV by whole cell patch clamp method. Type of test: cell-based, HEK-293T. (In general: A change in cytosolic calcium serves as a functional read-out for many receptors and channels.)

Test [8] deals with Small conductance calcium-activated potassium channel protein 2 (Rattus norvegicus, UniProt P70604). The experiment in a line: Inhibition of recombinant rat SK2 expressed in HEK293 cells assessed as […] at membrane potential -120 mV for 50 ms followed by 400 ms voltage ramp to 60 mV by whole cell patch clamp method. In kind it is cell-based.

Test [9] has as its system MDA-MB-435. The experiment in a line: Inhibition of cell migration in human MDA-MB-435 cells expressing SK3 by matrigel invasion method relative to control.

T1 sequence (Q9UGI6 whole entry): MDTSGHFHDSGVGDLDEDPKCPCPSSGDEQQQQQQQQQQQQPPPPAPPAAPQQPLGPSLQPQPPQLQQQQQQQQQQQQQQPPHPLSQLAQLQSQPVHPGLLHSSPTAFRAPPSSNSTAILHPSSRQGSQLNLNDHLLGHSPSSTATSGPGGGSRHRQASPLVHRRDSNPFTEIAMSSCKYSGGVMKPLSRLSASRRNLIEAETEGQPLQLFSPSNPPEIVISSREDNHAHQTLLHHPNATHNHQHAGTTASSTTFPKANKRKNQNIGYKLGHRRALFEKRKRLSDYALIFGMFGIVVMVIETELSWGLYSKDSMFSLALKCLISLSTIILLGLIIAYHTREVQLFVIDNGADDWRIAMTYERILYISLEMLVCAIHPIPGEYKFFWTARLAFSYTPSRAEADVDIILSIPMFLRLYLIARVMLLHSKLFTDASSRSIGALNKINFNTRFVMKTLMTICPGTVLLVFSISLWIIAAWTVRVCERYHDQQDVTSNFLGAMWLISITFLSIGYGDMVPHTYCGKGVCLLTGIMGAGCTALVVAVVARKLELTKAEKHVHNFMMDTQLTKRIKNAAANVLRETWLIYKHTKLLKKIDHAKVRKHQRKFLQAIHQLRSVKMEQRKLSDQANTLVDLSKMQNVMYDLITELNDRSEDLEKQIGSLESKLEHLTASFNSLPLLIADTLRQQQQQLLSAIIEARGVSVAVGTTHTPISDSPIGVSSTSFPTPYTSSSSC
Small conductance calcium-activated potassium channel protein 2 (Rattus norvegicus), sequence (P70604 whole entry): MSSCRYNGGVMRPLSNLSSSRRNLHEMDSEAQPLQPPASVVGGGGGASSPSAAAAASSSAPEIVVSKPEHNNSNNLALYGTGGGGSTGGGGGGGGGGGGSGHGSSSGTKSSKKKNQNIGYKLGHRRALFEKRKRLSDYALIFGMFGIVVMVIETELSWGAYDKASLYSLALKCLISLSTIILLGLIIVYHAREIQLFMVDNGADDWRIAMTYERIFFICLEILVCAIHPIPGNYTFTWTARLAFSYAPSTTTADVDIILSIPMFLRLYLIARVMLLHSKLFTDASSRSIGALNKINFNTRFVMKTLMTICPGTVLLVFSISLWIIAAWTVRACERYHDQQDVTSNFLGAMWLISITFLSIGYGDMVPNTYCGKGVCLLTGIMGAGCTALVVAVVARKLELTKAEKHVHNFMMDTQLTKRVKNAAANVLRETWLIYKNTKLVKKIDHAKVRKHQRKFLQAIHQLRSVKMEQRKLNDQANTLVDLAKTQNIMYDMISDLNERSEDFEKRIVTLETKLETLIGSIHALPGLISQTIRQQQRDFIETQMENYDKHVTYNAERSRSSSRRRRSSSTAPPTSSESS
Small conductance calcium-activated potassium channel protein 2, sequence (P70604 whole entry): as above

As a reminder, the inhibition is the drop in the measured response relative to a control, in per cent. What is called EC50 is the midpoint of the concentration-response curve. `CC[C@H](C)[C@@H]1NC(=O)[C@@H]2CSSC[C@H](NC(=O)[C@H](Cc3ccccc3)NC(=O)[C@H](C)N)C(=O)N[C@@H](CC(N)=O)C(=O)N[C@@H](CC(C)C)C(=O)N[C@@H](CCCNC(=N)N)C(=O)N[C@@H](CCCNC(=N)N)C(=O)N[C@H]3CSSC[C@H](NC(=O)[C@H](CCC(=O)O)NC(=O)[C@H](CCC(=O)O)NC(=O)CNC1=O)C(=O)N[C@@H](CCCCN)C(=O)N[C@H](C(=O)N[C@H](C(=O)N1CCC[C@H]1C(=O)N[C@@H](Cc1ccc(O)cc1)C(=O)O)C(C)C)CSSC[C@H](NC(=O)[C@H](CO)NC(=O)[C@H](CC(C)C)NC(=O)[C@H](CCC(=O)O)NC3=O)C(=O)N[C@@H](CCCNC(=N)N)C(=O)N[C@@H](CO)C(=O)N[C@@H](CC(C)C)C(=O)NCC(=O)N[C@@H](CC(C)C)C(=O)N[C@@H](CC(C)C)C(=O)NCC(=O)N[C@@H](CCCCN)C(=O)N2` (H-AFCNLRRCELSCRSLGLLGKCIGEECKCVPY-OH; disulfide 3-21, 8-26, 12-28): the values for the inhibition in test [1], in [2] and in test [5] were more than 85%, 25% and 40%, respectively. Moreover, the inhibition result in [3] and in test [6] was “inactive” throughout. Further, in test [4], the EC50 came out at 2.6 nM.
With `CC[C@H](C)[C@@H]1NC(=O)[C@@H]2CSSC[C@H](NC(=O)[C@@H](NC(=O)[C@H](C)N)C(C)C)C(=O)N[C@@H](CC(N)=O)C(=O)N[C@@H](CC(C)C)C(=O)N[C@@H](CCCCN)C(=O)N[C@@H](CCCNC(=N)N)C(=O)N[C@H]3CSSC[C@H](NC(=O)[C@H](CCCCN)NC(=O)[C@H](CC(=O)O)NC(=O)CNC1=O)C(=O)N[C@@H](CCC(=O)O)C(=O)N[C@H](C(=O)N[C@H](C(=O)N[C@@H](CCCCN)C(=O)N[C@@H](Cc1c[nH]cn1)C(N)=O)C(C)C)CSSC[C@H](NC(=O)[C@H](CO)NC(=O)[C@H](CC(C)C)NC(=O)[C@H](CCC(N)=O)NC3=O)C(=O)N[C@@H](CCCNC(=N)N)C(=O)N[C@@H](CO)C(=O)N[C@@H](CC(C)C)C(=O)NCC(=O)N[C@@H](CC(C)C)C(=O)N[C@@H](CC(C)C)C(=O)NCC(=O)N[C@@H](CCCCN)C(=O)N2` (H-AVCNLKRCQLSCRSLGLLGKCIGDKCECVKH-NH2; disulfide 3-21, 8-26, 12-28), the EC50 in [7] was determined as 3.8 nM.
As to `CC[C@H](C)[C@@H]1NC(=O)[C@@H]2CSSC[C@H](NC(=O)[C@H](Cc3ccccc3)NC(=O)[C@H](C)N)C(=O)N[C@@H](CC(N)=O)C(=O)N[C@@H](CC(C)C)C(=O)N[C@@H](CCCNC(=N)N)C(=O)N[C@@H](CCCNC(=N)N)C(=O)N[C@H]3CSSC[C@H](NC(=O)[C@H](CCC(=O)O)NC(=O)[C@H](CCC(=O)O)NC(=O)CNC1=O)C(=O)N[C@@H](CCCCN)C(=O)N[C@H](C(=O)N[C@H](C(=O)N1CCC[C@H]1C(=O)N[C@@H](Cc1ccc(O)cc1)C(N)=O)C(C)C)CSSC[C@H](NC(=O)[C@H](CO)NC(=O)[C@H](CC(C)C)NC(=O)[C@H](CCC(=O)O)NC3=O)C(=O)N[C@@H](CCCNC(=N)N)C(=O)N[C@@H](CO)C(=O)N[C@@H](CC(C)C)C(=O)NCC(=O)N[C@@H](CC(C)C)C(=O)N[C@@H](CC(C)C)C(=O)NCC(=O)N[C@@H](CCCCN)C(=O)N2` (H-AFCNLRRCELSCRSLGLLGKCIGEECKCVPY-NH2; disulfide 3-21, 8-26, 12-28), the EC50 amounted to 0.024 nM in test [8] and 1.7 nM in [7].
With `CC[C@H](C)[C@@H]1NC(=O)[C@@H]2CSSC[C@H](NC(=O)[C@H](Cc3ccccc3)NC(=O)[C@H](C)N)C(=O)N[C@@H](CC(N)=O)C(=O)N[C@@H](CC(C)C)C(=O)N[C@@H](CCCNC(=N)N)C(=O)N[C@@H](CCSC)C(=O)N[C@H]3CSSC[C@H](NC(=O)[C@H](CCCCN)NC(=O)[C@H](CC(=O)O)NC(=O)CNC1=O)C(=O)N[C@@H](CCC(=O)O)C(=O)N[C@H](C(=O)N[C@H](C(=O)N[C@@H](CCCCN)C(=O)N[C@@H](Cc1c[nH]cn1)C(=O)O)C(C)C)CSSC[C@H](NC(=O)[C@H](CO)NC(=O)[C@H](CC(C)C)NC(=O)[C@H](CCC(N)=O)NC3=O)C(=O)N[C@@H](CCCNC(=N)N)C(=O)N[C@@H](CO)C(=O)N[C@@H](CC(C)C)C(=O)NCC(=O)N[C@@H](CC(C)C)C(=O)N[C@@H](CC(C)C)C(=O)NCC(=O)N[C@@H](CCCCN)C(=O)N2` (H-AFCNLRMCQLSCRSLGLLGKCIGDKCECVKH-OH; disulfide 3-21, 8-26, 12-28), the EC50 in [8] came to 0.29 nM; in [7], 1.1 nM.
In the case of `CC[C@H](C)[C@@H]1NC(=O)[C@@H]2CSSC[C@H](NC(=O)[C@H](Cc3ccccc3)NC(=O)[C@H](C)N)C(=O)N[C@@H](CC(N)=O)C(=O)N[C@@H](CC(C)C)C(=O)N[C@@H](CCCNC(=N)N)C(=O)N[C@@H](CCCNC(=N)N)C(=O)N[C@H]3CSSC[C@H](NC(=O)[C@H](CCCCN)NC(=O)[C@H](CCC(=O)O)NC(=O)CNC1=O)C(=O)N[C@@H](CCCCN)C(=O)N[C@H](C(=O)N[C@H](C(=O)N1CCC[C@H]1C(=O)N[C@@H](Cc1ccc(O)cc1)C(=O)O)C(C)C)CSSC[C@H](NC(=O)[C@H](CO)NC(=O)[C@H](CC(C)C)NC(=O)[C@H](CCC(=O)O)NC3=O)C(=O)N[C@@H](CCCNC(=N)N)C(=O)N[C@@H](CO)C(=O)N[C@@H](CC(C)C)C(=O)NCC(=O)N[C@@H](CC(C)C)C(=O)N[C@@H](CC(C)C)C(=O)NCC(=O)N[C@@H](CCCCN)C(=O)N2` (H-AFCNLRRCELSCRSLGLLGKCIGEKCKCVPY-OH; disulfide 3-21, 8-26, 12-28), the figures for the inhibition in test [1] and in test [5] were less than 39% and 40%, respectively.
As to `CC[C@H](C)[C@@H]1NC(=O)[C@@H]2CSSC[C@H](NC(=O)[C@H](Cc3ccccc3)NC(=O)[C@H](C)N)C(=O)N[C@@H](CC(N)=O)C(=O)N[C@@H](CC(C)C)C(=O)N[C@@H](CCCNC(=N)N)C(=O)N[C@@H](CCCNC(=N)N)C(=O)N[C@H]3CSSC[C@H](NC(=O)[C@H](CCC(=O)O)NC(=O)[C@H](CCC(=O)O)NC(=O)CNC1=O)C(=O)N[C@@H](CCCCN)C(=O)N[C@H](C(=O)N[C@H](C(=O)N1CCC[C@H]1C(=O)N[C@@H](Cc1ccc(O)cc1)C(=O)N[C@@H](CC(N)=O)C(=O)O)C(C)C)CSSC[C@H](NC(=O)[C@H](CO)NC(=O)[C@H](CC(C)C)NC(=O)[C@H](CCC(=O)O)NC3=O)C(=O)N[C@@H](CCCNC(=N)N)C(=O)N[C@@H](CO)C(=O)N[C@@H](CC(C)C)C(=O)NCC(=O)N[C@@H](CC(C)C)C(=O)N[C@@H](CC(C)C)C(=O)NCC(=O)N[C@@H](CCCCN)C(=O)N2` (H-AFCNLRRCELSCRSLGLLGKCIGEECKCVPYN-OH; disulfide 3-21, 8-26, 12-28), the inhibition is 40% in test [1] and less than 39% in [5].
As to `CC[C@H](C)[C@@H]1NC(=O)[C@@H]2CSSC[C@H](NC(=O)[C@H](Cc3ccccc3)NC(=O)[C@H](C)N)C(=O)N[C@@H](CC(N)=O)C(=O)N[C@@H](CC(C)C)C(=O)N[C@@H](CCCNC(=N)N)C(=O)N[C@@H](CCCNC(=N)N)C(=O)N[C@H]3CSSC[C@H](NC(=O)[C@H](CCCCN)NC(=O)[C@H](CCC(=O)O)NC(=O)CNC1=O)C(=O)N[C@@H](CCC(=O)O)C(=O)N[C@H](C(=O)N[C@H](C(=O)N1CCC[C@H]1C(=O)N[C@@H](Cc1ccc(O)cc1)C(=O)O)C(C)C)CSSC[C@H](NC(=O)[C@H](CO)NC(=O)[C@H](CC(C)C)NC(=O)[C@H](CCC(=O)O)NC3=O)C(=O)N[C@@H](CCCNC(=N)N)C(=O)N[C@@H](CO)C(=O)N[C@@H](CC(C)C)C(=O)NCC(=O)N[C@@H](CC(C)C)C(=O)N[C@@H](CC(C)C)C(=O)NCC(=O)N[C@@H](CCCCN)C(=O)N2` (H-AFCNLRRCELSCRSLGLLGKCIGEKCECVPY-OH; disulfide 3-21, 8-26, 12-28), the inhibition is 40% in test [1], 73% in test [2], more than 85% in [5] and 76.5% in [6] (concentration not given here). The EC50 in [4] came to 0.38 nM. Further, the “inhibition (INH)” value in test [9] is reported as 45.9%.
